Data set [1] relates to PC-3. The data set is described as follows: Cytotoxicity against human PC-3 cells assessed as reduction in cell viability incubated for 2 hrs under hypoxic condition followed by washed with fresh media incubated for 3 days by alamar blue assay. It counts as functional, cell-based. In a few lines: (§1)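 Cells exposed to the mustards across a concentration range for 2 h under hypoxia (N2) or normoxia (air), then washed and incubated 3 days under normoxia. Viability was read with alamarBlue, and IC50 is reported as mean ± SEM.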

The nature of data set [2]: Lipophilicity, logD of compound at pH 7.4 by microscale shake flask method. It counts as physicochemical. The following applies: buffer. In a few lines: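 Distribution coefficient measured at pH 7.4 and reported as mean ± SEM from two or more independent experiments, each in triplicate.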
Data set [3] concerns DU-145. Description: Cytotoxicity against human DU145 cells assessed as reduction in cell viability incubated for 2 hrs under hypoxic condition followed washed with fresh media incubated for 3 days by alamar blue assay. In kind it is functional, cell-based. In a few lines: as §1
Data set [4] relates to DU-145. The data set is described as follows: Cytotoxicity against human DU145 cells assessed as reduction in cell viability incubated for 2 hrs under normoxic condition followed by washed with fresh media incubated for 3 days by alamar blue assay. It counts as functional, cell-based. In a few lines: as §1
(The colour change of resazurin is a common sign of viable cells or microbes.)

The nature of data set [5]: Selectivity index, ratio of IC50 for human PC-3 cells under normoxic condition to IC50 human PC-3 cells under hypoxia condition incubated for 2 hrs followed by washed with fresh media incubated for 3 days by alamar blue assay. It counts as functional. In a few lines:
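PC-3 hypoxia selectivity is the IC50 in air divided by the IC50 under N2. Both come from the 2 h exposure, wash, 3-day normoxic incubation and alamarBlue viability readout.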

For data set [6], the system named is PC-3. The data set is described as follows: Cytotoxicity against human PC-3 cells assessed as reduction in cell viability incubated for 2 hrs under normoxic condition followed by washed with fresh media incubated for 3 days by alamar blue assay. It counts as functional, cell-based. In a few lines:
as §1

Data set [7] deals with PC-3. Description: Cytotoxicity against human PC-3 cells assessed as reduction in cell viability preincubated for 4 hrs in hypoxia and further incubated for 5 days in fresh medium by SRB assay. It counts as functional, cell-based. For orientation: In SRB staining, fixed cells bind dye roughly in proportion to their protein.

`O=C(NCCO)c1cc([N+](=O)[O-])cc([N+](=O)[O-])c1N(CCBr)CCBr`: the IC50 – broadly, the point on the concentration scale where inhibition reaches its midpoint – was 26 µM in the data set with PC-3 [1], 80 µM with DU-145 [3], 177 µM in the data set with DU-145 [4] and 193 µM in the data set with PC-3 [6]. Besides, the logD (usually lipophilicity at a set pH, counting ionised and neutral species) in data set [2] is reported as 1.7. Besides, in data set [5], the “Ratio IC50” value amounted to 7.4.
Turning to `CS(=O)(=O)OCCN(CCBr)c1c(C(=O)NCCO)cc([N+](=O)[O-])cc1[N+](=O)[O-]`, the IC50 with PC-3 [7] is 7.3 µM; in the data set on PC-3 [1] it was 48 µM; in the data set with DU-145 [3] it was 78 µM; with DU-145 [4], 210 µM; in the data set with PC-3 [6], 320 µM. The logD in data set [2] was 0.8. Moreover, the “Ratio IC50” value in data set [5] was 6.7.
As for `CS(=O)(=O)OCCN(CCBr)c1c(C(=O)NCCC(=O)O)cc([N+](=O)[O-])cc1[N+](=O)[O-]`, the IC50 in the data set with PC-3 [1] stood at 41 µM; in the data set with DU-145 [3] it was 56 µM; in the data set on DU-145 [4], 326 µM; in the data set with PC-3 [6] it was 417 µM. Further, in data set [2], the logD is on record as -0.71. Also, the “Ratio IC50” value in data set [5] stood at 10.
Regarding `O=C(O)CCNC(=O)c1cc([N+](=O)[O-])cc([N+](=O)[O-])c1N(CCBr)CCBr`, the IC50 with PC-3 [1] was determined as 75 µM; in the data set with DU-145 [3], 47 µM; with DU-145 [4], 413 µM; in the data set with PC-3 [6], 490 µM. The logD in data set [2] is 0.42. Also, the “Ratio IC50” value in data set [5] is recorded as 6.5.
For the molecule `O=C(O)CCNC(=O)c1cc([N+](=O)[O-])cc([N+](=O)[O-])c1N(CCBr)CCOS(=O)(=O)C(F)(F)F`, the IC50 came to 90 µM in the data set with PC-3 [1], 68 µM with DU-145 [3], 480 µM in the data set on DU-145 [4] and 350 µM in the data set on PC-3 [6]. This molecule came in with a logD in data set [2] of 0.15. Besides, the “Ratio IC50” value in data set [5] came out at 3.9.
As to `Cc1ccc(S(=O)(=O)OCCN(CCBr)c2c(C(=O)NCCO)cc([N+](=O)[O-])cc2[N+](=O)[O-])cc1`, the IC50 in the data set with PC-3 [1] was 37 µM; in the data set with DU-145 [3], 28 µM; with DU-145 [4], 108 µM; in the data set on PC-3 [6], 146 µM. The molecule further gave a log distribution coefficient (logD) in data set [2] of 0.95. For the same molecule, in data set [5], the “Ratio IC50” value came to 3.9.
On to `Cc1ccc(S(=O)(=O)OCCN(CCBr)c2c(C(=O)NCCC(=O)O)cc([N+](=O)[O-])cc2[N+](=O)[O-])cc1`, for which the IC50 in the data set with PC-3 [1] amounted to 42 µM; with DU-145 [3] it was 54 µM; in the data set with DU-145 [4], 363 µM; in the data set with PC-3 [6], 460 µM. The molecule also returned a logD in data set [2] of 1.03. The “Ratio IC50” value in data set [5] was determined as 11.
`O=C(NCCO)c1cc([N+](=O)[O-])cc([N+](=O)[O-])c1N(CCBr)CCOS(=O)(=O)C(F)(F)F`: the IC50 stood at 42 µM in the data set on PC-3 [1], 51 µM with DU-145 [3], 470 µM in the data set on DU-145 [4] and 245 µM in the data set with PC-3 [6]. Moreover, the logD in data set [2] was 0.33. Besides, in data set [5], the “Ratio IC50” value came out at 5.8.

Source of the values: ChEMBL document CHEMBL4673308, “Synthesis and evaluation of new dinitrobenzamide mustards in human prostate cancer” (Bioorg Med Chem Lett, 2021).
